Measurements gathered from unrelated publications.
Target: Serine/threonine-protein kinase MARK1 (MARK1, Homo sapiens, UniProt Q9P0L2)

Compound | test | setting | quantity | value
C#Cc1n[nH]c2c(-c3cn([C@@H](C)c4ccccc4)c(=O)[nH]c3=O)cc(F)cc12 | enzyme activity, inhibitor | 0.1 µM | inhibition | 4.1%
Nc1ncc(-c2nc(N3CCOCC3)nc(N3CCOCC3)n2)c(C(F)F)n1 | binding, competition with immobilised ligand | 10 µM | remaining binding | 88%
O=c1[nH]c2ccccc2n1C1CCN(Cc2ccc(-c3[nH]c4cc5ncnc5cc4nc3-c3ccccc3)cc2)CC1 | cell-free assay | 0.5 µM | remaining signal | 104%
Cn1cc(-c2cc(F)cc(N3CCn4c(cc5c4CCCC5)C3=O)c2CO)cc(Nc2ccc(N3CCN(C4COC4)CC3)cn2)c1=O | enzyme activity, inhibitor | 0.1 µM | inhibition | 10%
C#Cc1n[nH]c2c(-c3cn([C@@H](C)c4ccccn4)c(=O)[nH]c3=O)cc(F)cc12 | enzyme activity, inhibitor | 0.1 µM | inhibition | 4.9%
Cn1cc(-c2cccc(N3CCc4c(sc5c4CC(C)(C)C5)C3=O)c2CO)cc(Nc2ccncn2)c1=O | enzyme activity, inhibitor | 1 µM | inhibition | 1%
COc1cc(Nc2ncc(F)c(Nc3ccc4c(n3)NC(=O)C(C)(C)O4)n2)cc(OC)c1OC | binding, competition with immobilised ligand | 10 µM | inhibition | 94%
COc1ncccc1-c1cnn2ccc(N3CCN(C(=O)OC(C)C)CC3)nc12 | binding, competition with immobilised ligand | 1 µM | remaining binding | 100%
Cn1cncc1[C@@](O)(COc1ccc(C#N)cc1-c1ccc(OC(F)(F)F)cc1)c1ccc(C#N)cc1 | cell-free assay, competition with immobilised ligand | 1 µM | remaining binding | 100%
CC(C)(C)c1cc(C=C(C#N)C#N)cc(Br)c1O | enzyme activity, inhibitor | 0.5 µM | remaining activity | 98.8%
N#CC1(c2ccccn2)CCN(Cc2cc(C(=O)O)c(=O)n3ccccc23)CC1 | cell-free assay, competition with immobilised ligand | 1 µM | remaining binding | 94%
Cc1nn(C)cc1-c1nc2c(N3CCN(Cc4ccc(Cl)cc4)CC3)c(Cl)cnc2[nH]1 | binding, competition with immobilised ligand | 1 µM | remaining binding | 78%
